# EBNA-1 inh: EBNA-1 DNA-binding inhibitors, primary screen, biochemical, fluorescence polarization; inhibition, % at 14.8 µM; 300,000 compounds, 0.34% hits; in the data active means inhibition above about 28%
# ZTA counter: counter-screen for EBNA-1 inhibitors: inhibitors of Epstein-Barr virus ZTA; P03206; ZTA-DNA binding, fluorescence polarization; inhibition, % at 11 µM; 320,000 compounds, 0.15% hits; AID 2234; in the data active means inhibition above about 33%
# Target sequence (P03206 whole entry, looked up): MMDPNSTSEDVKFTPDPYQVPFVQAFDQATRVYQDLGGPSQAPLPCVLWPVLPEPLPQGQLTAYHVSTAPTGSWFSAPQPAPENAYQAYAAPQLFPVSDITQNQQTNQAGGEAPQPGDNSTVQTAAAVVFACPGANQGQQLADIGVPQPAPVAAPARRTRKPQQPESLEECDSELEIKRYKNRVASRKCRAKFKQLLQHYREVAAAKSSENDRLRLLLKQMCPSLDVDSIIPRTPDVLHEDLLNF
# FGF22 binding: binders of human FGF22 protein, primary screen, FGF22 synaptogenesis inhibitor project, biophysical, thermal shift, single point; activity (Tm shift, normalised), % at 9.99 µM; 340,000 compounds, 1.5% hits; Fibroblast growth factor 22 (Homo sapiens), Q9HCT0; AID 651658, 2012; recombinant FGF22 thermal shift, SYPRO orange fluorescence; percent of sucrose octasulfate shift, DMSO zero;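 active means mean Tm shift, scaled 0 neutral to 100 positive control, at about 1.3% or above, every replicate too, limit read from the data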
# Target sequence (Q9HCT0 whole entry, looked up): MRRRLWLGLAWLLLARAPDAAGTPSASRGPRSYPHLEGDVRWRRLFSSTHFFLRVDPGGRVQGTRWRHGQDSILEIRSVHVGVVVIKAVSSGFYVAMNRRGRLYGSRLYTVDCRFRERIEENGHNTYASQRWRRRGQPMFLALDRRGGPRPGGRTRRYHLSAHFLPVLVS
# FID counter: compounds displacing fluorescent DNA intercalator, primary screen, artefact control for HCV NS3 helicase inhibitor project, biochemical, FID fluorescence; inhibition, % at 7.9 µM; DNA fluorescent intercalator displacement; 290,000 compounds, 0.17% hits; in the data active means inhibition above about 37%;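 further: 0% = vehicle and 100% = reference compound; higher means more ethidium bromide displaced from hairpin DNA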
# NS3 helicase inh: inhibitors of HCV NS3 helicase, primary screen, biochemical, Cy5 molecular beacon fluorescence; Hepatitis C virus NS3 helicase; NS3 helicase DNA unwinding; inhibition, % at 10.9 µM; 290,000 compounds, 0.56% hits;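 active means inhibition above the mean of all tested compounds plus 3 SD, set per campaign, cut at about 35% in these data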;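 further: 0% = DMSO wells and 100% = thioflavine S control wells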
#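 System: HCV NS3 helicase fragment; control set: DMSO and thioflavine S; technique: Cy5 fluorescence at 0 and 60 min, beacon hairpin quenching; reagent: beacon DNA duplex substrate plus ATP; replicates: singlicate; schedule: 1 h reaction at 25 °C, ATP-initiated; medium: MOPS buffer pH 6.5 with MgCl2, DTT, Tween20, BSA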
# NR3A LBD binder: binders of NR3A ligand-binding domain, primary screen, biophysical, differential scanning fluorimetry, uHTS | Tm shift relative to glycine control, % at 25 µM | 340,000 compounds, 2.5% hits | Glutamate receptor ionotropic, NMDA 3A (GRIN3A) ligand-binding domain | NR3A LBD differential scanning fluorimetry, Tm shift; 0% = protein alone, 100% = glycine-bound protein | AID 1259313, 2017;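 active means melting temperature shift of at least 10% of the positive control shift, at one fixed dose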
# * marks the source's active call; other numbers are inactive results; x = no result shown. This is a sample that favours compounds with a hit; in the whole collection about 3.6% have one here.
SMILES,EBNA-1 inh,ZTA counter,FGF22 binding,FID counter,NS3 helicase inh,NR3A LBD binder
O=[N+]([O-])c1ccc(Oc2ccc(S(=O)(=O)Nc3ccccc3)cc2)cc1,12,11,x,-4,-15,8
C[C@@H]1CCCCO[C@@H](CN(C)C(=O)Nc2ccccc2)[C@H](C)CN([C@H](C)CO)C(=O)c2cc(NS(=O)(=O)c3ccc(Cl)cc3)ccc2O1,x,x,3.6*,x,x,x
N#CCC(=O)N/N=C/c1cc(Br)ccc1OCc1cccc2ccccc12,-3,7,0,-22,-9,20*
CCOC(=O)/C(=C/c1ccc(OC(=O)c2ccncc2)cc1)C(C)=O,-7,-2,44*,6,-7,1
O=C(O)CCCCCN1C(=O)/C(=C\c2ccc(-c3ccc(Cl)cc3)o2)SC1=S,2,-2,0,-13,25,0
COc1cccc(C(=O)Nc2ccc3c(c2)OC[C@H](C)N(C(C)=O)C[C@H](C)[C@@H](OC)CN(C)C3=O)c1,x,x,0,x,x,x
COc1ccc(C(=O)N/N=C/c2cc3ccccc3[nH]c2=O)cc1,9,-2,1,-12,-7,18*
CN1CCC(=NNC(=O)C(=O)Nc2ccc(F)cc2)CC1,3,8,0,-7,-21,-4
Cc1ccc(C(NC(=O)N2CCN(C)CC2)C(Cl)Cl)cc1F (stereo not given),3,15,44*,2,1,-2
CC=Cc1ccc2n(c1=O)C[C@H]1[C@H](CO)[C@@H](C(=O)NCC(F)(F)F)N(CC3CC3)[C@@H]21 (mixture of isomers),x,x,0,x,x,x
Cc1ccc2nc(NC(=O)c3ccc(-c4nc5ccccc5s4)s3)sc2c1,3,-8,0,-3,7,-1
CCCC#Cc1cnc2c(c1)C(=O)N([C@H](C)CO)C[C@@H](C)[C@@H](CN(C)C(=O)CCN1CCCCC1)O2,x,x,0,x,x,x
O=C(Nc1ccc2c(c1)OCCO2)c1cccs1,9,-10,0,3,2,20*
C[C@@H]1CN([C@H](C)CO)C(=O)Cc2cc(NC(=O)C3CC3)ccc2O[C@@H]1CN(C)Cc1ccc2c(c1)OCO2,x,x,0,x,x,x
CC(C)C#Cc1cnc2c(c1)C(=O)N([C@H](C)CO)C[C@H](C)[C@H](CN(C)C(=O)Nc1cc(F)ccc1F)O2,x,x,0,x,x,x
N#CC1C(=O)c2ccccc2C1c1ccccc1 (stereo not given),x,x,0,x,x,20*
CC(C)NC(=O)N(C)C[C@@H]1Oc2c(NC(=O)Nc3ccc(C(F)(F)F)cc3)cccc2C(=O)N([C@H](C)CO)C[C@H]1C,x,x,-1,x,x,x
N#C/C(=C\c1ccc(Sc2ccc(Cl)cc2)o1)c1nc2ccccc2[nH]1,5,7,0,-5,14,15*
CN(C)C(/C=C/Nc1ccc(O)cc1)=C(C#N)C#N,-4,-4,44*,-9,7,4
CCc1ccc(N2CC(C(=O)OCC(=O)NC3CC3)CC2=O)cc1 (stereo not given),x,x,x,x,x,2
COc1ccc(NC(=O)N2CC3(C2)CN(C(=O)c2cccnc2)[C@H](CO)c2[nH]c4cc(OC)ccc4c23)cc1,x,x,0,x,x,x
Cc1ccc(Nc2nnc(SCC(=O)Nc3cccc(S(=O)(=O)N4CCCCC4)c3)s2)cc1,4,9,0,-12,-15,18*
O=C(Nc1cc(F)ccc1F)N1CCCCN2[C@@H](CO)[C@@H](c3ccc(-c4ccncc4)cc3)[C@@H]2C1,x,x,0,x,x,x
COc1cccc(NC(=O)COC(=O)C2CCN(S(=O)(=O)c3cccs3)CC2)c1,4,-6,43*,-12,-2,1
CC(C)(C)n1cnc2cc(NS(=O)(=O)c3ccccc3)ccc21,4,-6,x,-11,-12,15*
SMILES,EBNA-1 inh,ZTA counter,FGF22 binding,FID counter,NS3 helicase inh,NR3A LBD binder
O=C(c1ccc(OC2CCN(Cc3ccccc3C(F)(F)F)CC2)cc1)N1CCCCC1,-5,11,0,-10,-23,19*
C[C@@H]1CCCCO[C@H](CN(C)C(=O)Cc2ccccc2)[C@H](C)CN([C@H](C)CO)C(=O)c2cc(NC(=O)Nc3ccc(F)cc3)ccc2O1,x,x,-1,x,x,x
O=C(C[C@@H]1C[C@@H]2c3cc(NC(=O)CC4CC4)ccc3O[C@@H]2[C@@H](CO)O1)NCc1cccc(F)c1,x,x,0,x,x,x
CNC(=O)C[C@@H]1CC[C@H]2[C@H](COc3ccc(NC(=O)c4ccc(OC)cc4)cc3C(=O)N2C)O1,x,x,0,x,x,x
CC(=NNc1ccc2ccccc2n1)c1ccccc1O,x,x,0,x,x,24*
CCCCc1ccc(NC(=S)N2CCN(c3ncccn3)CC2)cc1,14,17,43*,-6,-7,0
CCC(CC)NC(=O)c1ccc2nc[nH]c2c1,15,-6,x,-3,1,18*
O=C(CSc1nnc(-c2ccc(OC(F)F)cc2)o1)NCc1cccs1,147*,78*,x,-8,9,1
COc1ccc(-c2nn(-c3ccccc3)cc2/C=C/C(=O)OCC(=O)Nc2cccc(C#N)c2)cc1,12,-6,x,-2,-20,25*
Cc1cc(N/N=C/c2ccc(O)cc2)c2cccc(C)c2n1,-10,-4,0,25,-47,12*
Cc1ccc2cccc(Oc3ncnc4scc(-c5ccc(Cl)cc5)c34)c2n1,4,-11,0,-4,1,11*
Cc1ccc(O)c(-c2cc(-c3cccc(F)c3)n[nH]2)c1,-12,-15,x,-7,2,12*
COc1ccc2c3c([nH]c2c1)[C@@H](CO)N(C(=O)c1ccc(F)cc1)CC31CN(C(=O)NC(C)C)C1,x,x,0,x,x,x
CCOC(=O)C1=C(CC)OC(N)=C(C#N)C1c1ccsc1 (stereo not given),-6,-3,x,-4,6,-4
C[C@@H]1CN([C@H](C)CO)C(=O)c2cc(NC(=O)c3ccncc3)ccc2O[C@@H](C)CCCCO[C@@H]1CN(C)C(=O)c1ccccc1,x,x,0,x,x,x
O=C(NN=Cc1ccc2c(c1)OCO2)c1ccncc1,x,x,0,x,x,25*
COc1ccccc1NS(=O)(=O)c1cc(N)ccc1N1CCCCC1,0,-3,-1,-10,5,33*
COc1ccc(S(=O)(=O)Nc2ccc3c(c2)C(=O)N([C@@H](C)CO)C[C@H](C)[C@@H](CN(C)C(=O)c2ccncc2)OCCCC[C@H](C)O3)cc1,x,x,0,x,x,x
COc1cc(NC(=O)c2ccc(OC)c([N+](=O)[O-])c2)ccc1NC(=O)c1cccs1,21,-16,x,2,0,38*
COc1ccc([C@H]2CC(=O)C=C(c3cc(Br)ccc3OC)C2)cc1,x,x,0,x,x,0
COc1ccccc1CNC(=O)C[C@H]1CC[C@H](NC(C)=O)[C@@H](CO)O1,x,x,0,x,x,x
CCOC(=O)c1cn(CC#N)c2cc(F)c(F)cc2c1=O,8,4,43*,-1,4,1
O=C(COc1ccc(Cl)cc1)NCc1nnc(SCC(=O)N2CCCCCC2)o1,5,11,43*,-26,1,-5
C[C@@H]1CN([C@@H](C)CO)C(=O)c2cc(NS(=O)(=O)c3cccs3)ccc2O[C@H]1CN(C)Cc1ccncc1,x,x,0,x,x,x
C#CCOCCOCCOCCNc1nc(N2CCN(C(=O)[C@H]([C@@H](C)CC)n3cc([C@@H](N)CO)nn3)CC2)nc(N2CCN(C(=O)[C@H](CCCCN)n3cc([C@@H](N)CO)nn3)CC2)n1,x,x,0,x,x,2

# Screening results deposited in PubChem by several laboratories.
